Measurements reported in ChEMBL document CHEMBL4689842, “EUbOPEN Chemogenomics Library wave 1” (2021).
Values joined by “and” are separate entries in the source; they are usually repeats but may differ in a detail not shown here. Equal values may be shown once.

Tested on: Fibroblast
Assay: Multiplex assay against human fibroblast
Assay type: toxicity, cell-based
How it was run: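 Tubulin, mitochondrial-mass and membrane-permeability phenotypes are per cents of healthy-nucleus cells. Cells were gated by CellPathfinder machine learning into Hoechst high-intensity objects or normal cells, normal cells into healthy, pyknosed or fragmented nuclei, and pyknosed cells into mitotic or apoptotic. Before that, live cells stained at seeding with Hoechst33342, BioTracker Green Microtubule Cytoskeleton Dye, MitoTracker Red and Annexin V Alexa Fluor 680 were imaged on a CQ1 microscope at 37°C and 5% CO2 after compound addition.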

[1] = 12 h, 1 µM, compound concentration 1 uM, replicate 1
[2] = 12 h, 1 µM, compound concentration 1 uM, replicate 2
[3] = 12 h, 10 µM, compound concentration 10 uM, replicate 1
[4] = 12 h, 10 µM, compound concentration 10 uM, replicate 2
[5] = 24 h, 1 µM, compound concentration 1 uM, replicate 1
[6] = 24 h, 1 µM, compound concentration 1 uM, replicate 2
[7] = 24 h, 10 µM, compound concentration 10 uM, replicate 1
[8] = 24 h, 10 µM, compound concentration 10 uM, replicate 2
[9] = 48 h, 1 µM, compound concentration 1 uM, replicate 1
[10] = 48 h, 1 µM, compound concentration 1 uM, replicate 2
[11] = 48 h, 10 µM, compound concentration 10 uM, replicate 1
[12] = 48 h, 10 µM, compound concentration 10 uM, replicate 2

**Q.** What does the source list for `CN(C)C(=O)C(CCN1CCC(O)(c2ccc(Cl)cc2)CC1)(c1ccccc1)c1ccccc1.Cl` [LOPERAMIDE HYDROCHLORIDE]?
**A.** Population Apoptotic (%) [1]: 54%; Population Fragmented Nuclei (%) [1]: 26%; Population Healthy Nuclei (%) [1]: 42%; Population Hoechst High Intensity Objects (%) [1]: 12%; Population Membrane Permeable-Phenotype (%) [1]: 19%; Population Mitochondria Different-Phenotype (%) [1]: 19%; Population Mitotic Cells (%) [1]: 45%; Population Normal (%) [1]: 87%; Population Pyknosed Nuclei (%) [1]: 31%; Population Tubulin-Different-Phenotype (%) [1]: 54%; Total Cell Count [1]: 155; Population Apoptotic (%) [2]: 25%; Population Fragmented Nuclei (%) [2]: 5%; Population Healthy Nuclei (%) [2]: 88%; Population Hoechst High Intensity Objects (%) [2]: 7%; Population Membrane Permeable-Phenotype (%) [2]: 11%; Population Mitochondria Different-Phenotype (%) [2]: 90%; Population Mitotic Cells (%) [2]: 75%; Population Normal (%) [2]: 92%; Population Pyknosed Nuclei (%) [2]: 6%; Population Tubulin-Different-Phenotype (%) [2]: 65%; Total Cell Count [2]: 55; Population Apoptotic (%) [3]: 64%; Population Fragmented Nuclei (%) [3]: 23%; Population Healthy Nuclei (%) [3]: 29%; Population Hoechst High Intensity Objects (%) [3]: 12%; Population Membrane Permeable-Phenotype (%) [3]: 0%; Population Mitochondria Different-Phenotype (%) [3]: 87%; Population Mitotic Cells (%) [3]: 35%; Population Normal (%) [3]: 87%; Population Pyknosed Nuclei (%) [3]: 46%; Population Tubulin-Different-Phenotype (%) [3]: 92%; Total Cell Count [3]: 158; Population Apoptotic (%) [4]: 82%; Population Fragmented Nuclei (%) [4]: 8%; Population Healthy Nuclei (%) [4]: 48%; Population Hoechst High Intensity Objects (%) [4]: 6%; Population Membrane Permeable-Phenotype (%) [4]: 94%; Population Mitochondria Different-Phenotype (%) [4]: 100%; Population Mitotic Cells (%) [4]: 17%; Population Normal (%) [4]: 93%; Population Pyknosed Nuclei (%) [4]: 43%; Population Tubulin-Different-Phenotype (%) [4]: 100%; Total Cell Count [4]: 64; Population Apoptotic (%) [5]: 45%; Population Fragmented Nuclei (%) [5]: 22%; Population Healthy Nuclei (%) [5]: 52%; Population Hoechst High Intensity Objects (%) [5]: 12%; Population Membrane Permeable-Phenotype (%) [5]: 19%; Population Mitochondria Different-Phenotype (%) [5]: 20%; Population Mitotic Cells (%) [5]: 54%; Population Normal (%) [5]: 87%; Population Pyknosed Nuclei (%) [5]: 25%; Population Tubulin-Different-Phenotype (%) [5]: 55%; Total Cell Count [5]: 157; Population Apoptotic (%) [6]: 53%; Population Fragmented Nuclei (%) [6]: 5%; Population Healthy Nuclei (%) [6]: 71%; Population Hoechst High Intensity Objects (%) [6]: 4%; Population Membrane Permeable-Phenotype (%) [6]: 16%; Population Mitochondria Different-Phenotype (%) [6]: 89%; Population Mitotic Cells (%) [6]: 46%; Population Normal (%) [6]: 95%; Population Pyknosed Nuclei (%) [6]: 22%; Population Tubulin-Different-Phenotype (%) [6]: 62%; Total Cell Count [6]: 68; Population Apoptotic (%) [7]: 82%; Population Fragmented Nuclei (%) [7]: 26%; Population Healthy Nuclei (%) [7]: 33%; Population Hoechst High Intensity Objects (%) [7]: 24%; Population Membrane Permeable-Phenotype (%) [7]: 7%; Population Mitochondria Different-Phenotype (%) [7]: 77%; Population Mitotic Cells (%) [7]: 17%; Population Normal (%) [7]: 75%; Population Pyknosed Nuclei (%) [7]: 39%; Population Tubulin-Different-Phenotype (%) [7]: 92%; Total Cell Count [7]: 156; Population Apoptotic (%) [8]: 98%; Population Fragmented Nuclei (%) [8]: 10%; Population Healthy Nuclei (%) [8]: 26%; Population Hoechst High Intensity Objects (%) [8]: 10%; Population Membrane Permeable-Phenotype (%) [8]: 86%; Population Mitochondria Different-Phenotype (%) [8]: 95%; Population Mitotic Cells (%) [8]: 1%; Population Normal (%) [8]: 89%; Population Pyknosed Nuclei (%) [8]: 62%; Population Tubulin-Different-Phenotype (%) [8]: 95%; Total Cell Count [8]: 70; Population Apoptotic (%) [9]: 67%; Population Fragmented Nuclei (%) [9]: 29%; Population Healthy Nuclei (%) [9]: 46%; Population Hoechst High Intensity Objects (%) [9]: 14%; Population Membrane Permeable-Phenotype (%) [9]: 8%; Population Mitochondria Different-Phenotype (%) [9]: 9%; Population Mitotic Cells (%) [9]: 32%; Population Normal (%) [9]: 85%; Population Pyknosed Nuclei (%) [9]: 23%; Population Tubulin-Different-Phenotype (%) [9]: 56%; Total Cell Count [9]: 155; Population Apoptotic (%) [10]: 75%; Population Fragmented Nuclei (%) [10]: 34%; Population Healthy Nuclei (%) [10]: 62%; Population Hoechst High Intensity Objects (%) [10]: 12%; Population Membrane Permeable-Phenotype (%) [10]: 12%; Population Mitochondria Different-Phenotype (%) [10]: 8%; Population Mitotic Cells (%) [10]: 25%; Population Normal (%) [10]: 87%; Population Pyknosed Nuclei (%) [10]: 3%; Population Tubulin-Different-Phenotype (%) [10]: 70%; Total Cell Count [10]: 137; Population Apoptotic (%) [11]: 86%; Population Fragmented Nuclei (%) [11]: 36%; Population Healthy Nuclei (%) [11]: 38%; Population Hoechst High Intensity Objects (%) [11]: 36%; Population Membrane Permeable-Phenotype (%) [11]: 2%; Population Mitochondria Different-Phenotype (%) [11]: 70%; Population Mitotic Cells (%) [11]: 13%; Population Normal (%) [11]: 63%; Population Pyknosed Nuclei (%) [11]: 25%; Population Tubulin-Different-Phenotype (%) [11]: 70%; Total Cell Count [11]: 139; Population Apoptotic (%) [12]: 90%; Population Fragmented Nuclei (%) [12]: 37%; Population Healthy Nuclei (%) [12]: 52%; Population Hoechst High Intensity Objects (%) [12]: 45%; Population Membrane Permeable-Phenotype (%) [12]: 0%; Population Mitochondria Different-Phenotype (%) [12]: 85%; Population Mitotic Cells (%) [12]: 9%; Population Normal (%) [12]: 54%; Population Pyknosed Nuclei (%) [12]: 9%; Population Tubulin-Different-Phenotype (%) [12]: 88%; Total Cell Count [12]: 214

**Q.** Which results are given for `C[C@H]1Oc2cc(cnc2N)-c2c(nn(C)c2C#N)CN(C)C(=O)c2ccc(F)cc21` [LORLATINIB]?
**A.** Population Apoptotic (%) [1]: 60% and 68%; Population Fragmented Nuclei (%) [1]: 26% and 17%; Population Healthy Nuclei (%) [1]: 55% and 68%; Population Hoechst High Intensity Objects (%) [1]: 19% and 8%; Population Membrane Permeable-Phenotype (%) [1]: 20% and 11%; Population Mitochondria Different-Phenotype (%) [1]: 7% and 4%; Population Mitotic Cells (%) [1]: 40% and 31%; Population Normal (%) [1]: 80% and 91%; Population Pyknosed Nuclei (%) [1]: 17% and 14%; Total Cell Count [1]: 210 and 172; Population Apoptotic (%) [2]: 42% and 64%; Population Fragmented Nuclei (%) [2]: 63% and 54%; Population Healthy Nuclei (%) [2]: 25% and 15%; Population Hoechst High Intensity Objects (%) [2]: 34% and 31%; Population Membrane Permeable-Phenotype (%) [2]: 33% and 28%; Population Mitotic Cells (%) [2]: 57% and 35%; Population Normal (%) [2]: 65% and 68%; Population Pyknosed Nuclei (%) [2]: 11% and 30%; Population Tubulin-Different-Phenotype (%) [2]: 40% and 57%; Total Cell Count [2]: 91 and 67; Population Apoptotic (%) [5]: 55% and 64%; Population Fragmented Nuclei (%) [5]: 22% and 24%; Population Healthy Nuclei (%) [5]: 56% and 66%; Population Hoechst High Intensity Objects (%) [5]: 14% and 12%; Population Membrane Permeable-Phenotype (%) [5]: 15% and 6%; Population Mitotic Cells (%) [5]: 44% and 35%; Population Normal (%) [5]: 85% and 87%; Population Pyknosed Nuclei (%) [5]: 21%; Total Cell Count [5]: 201 and 190; Population Apoptotic (%) [6]: 57% and 40%; Population Fragmented Nuclei (%) [6]: 55% and 65%; Population Hoechst High Intensity Objects (%) [6]: 36% and 33%; Population Membrane Permeable-Phenotype (%) [6]: 33% and 20%; Population Mitochondria Different-Phenotype (%) [6]: 0% and 13%; Population Mitotic Cells (%) [6]: 42% and 60%; Population Normal (%) [6]: 63% and 66%; Population Tubulin-Different-Phenotype (%) [6]: 33% and 26%; Total Cell Count [6]: 60 and 87
